Results from ChEMBL document CHEMBL4402514, “Norepinephrine-Transporter-Targeted and DNA-Co-Targeted Theranostic Guanidines” (J Med Chem, 2020).

What was measured:
[1] = Dissociation constant, pKa of compound; format: physicochemical
[2] = Partition coefficient, logP of compound; format: physicochemical; details: octanol/water
[3] = Drug uptake in human SK-N-SH cells using 125I labelled compound by gamma counting method; format: ADME, cell-based
[4] = Half life in human serum incubated up to 24 hrs by HPLC analysis; format: ADME, cell-free
[5] = Stability in human serum assessed as intact compound level after 60 mins by HPLC analysis; format: ADME, cell-free; details: read-out: Stability
Summary of the method: (§1)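 Radioiodinated guanidines were incubated in mouse, human or pig serum and analyzed by radio-HPLC on a C18 column at 0.8 mL/min. The gradient was 0–95% CH3CN over 50 min, then 95% for 20 min. Intact compound was fitted to monoexponential degradation to give half-life. Values are average ± std err.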

[6] = Stability in human serum assessed as intact compound level after 5 mins by HPLC analysis; format: ADME, cell-free; details: read-out: Stability; summary of the method: as §1
[7] = Drug recovery in mouse N1E-115 cells assessed as [125I]-2'-deoxy-5-iodo-uridine level in nucleus after 24 hrs by gamma counting method relative to control; format: ADME, cell-based; details: n1e-115, 24 h, in the assay text read “in DNA” for “in nucleus”
Summary of the method: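 N1E-115 murine neuroblastoma cells were incubated 24 h with 125I agent. Subcellular fractions (cytoplasm, nucleus, DNA pellet) were gamma-counted as percentage of recovered 125I.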

[8] = Stability in mouse serum incubated up to 24 hrs by HPLC analysis; format: ADME, cell-free
[9] = Stability in human SK-N-SH cells assessed as parent compound level after 24 hrs by HPLC analysis; format: ADME, cell-based; details: read-out: Stability
Summary of the method: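 The compound was incubated 24 h in cell culture medium without cells or with SK-N-SH cells. Intact compound and 125IUdR catabolite were quantified by radio-HPLC on a C18 column at 0.8 mL/min, with a 0–95% CH3CN gradient over 50 min and 95% for 20 min.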

[10] = Stability in mouse serum incubated up to 6 hrs by HPLC analysis; format: ADME, cell-free
[11] = Drug uptake in human SK-N-SH cells assessed as [125I]-2'-deoxy-5-iodo-uridine level at 38 kBq/mL after 24 hrs by gamma counting method; format: ADME, cell-based
Summary of the method: (§2)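 SK-N-SH cells were exposed to 125I compound at an extracellular 38 kBq/mL for 1 h or continuously for 24 h. Cell-associated 125I was gamma-counted per cell.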

[12] = Drug uptake in human SK-N-SH cells assessed as [125I]-2'-deoxy-5-iodo-uridine level at 38 kBq/mL after 1 hr by gamma counting method; format: ADME, cell-based; summary of the method: as §2
[13] = Ratio of tumor to blood concentration in NCR nu/nu mouse xenografted with human BE(2)-C cells at 0.44 +/- 0.1 MBq administered intratumorally after 24 hrs by gamma counting method; format: ADME, tissue-based; details: tumour, other
Summary of the method: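 Athymic Ncr nu/nu female and male mice bearing subcutaneous BE(2)-C xenografts were given a single intratumoral injection of the 125I-labelled agent. Tumor and tissues were collected at 24 h, 125I was γ-counted, and uptake was expressed as %ID/g. The tumor-to-blood ratio was derived from the %ID/g values.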

SK-N-SH [14] = assay: Anticlonogenic activity against human SK-N-SH cells assessed as number of colonies at 39.3+/- 0.3 kBq/mL after 1 hr by crystal violet staining based assay; format: functional
Summary of the method: (§3)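 SK-N-SH cells exposed for 1 h to 125I-MIBG (39.3 ± 0.3 kBq/mL extracellular) or IDG (40 ± 0.5 kBq/mL). For the 1 h group, cells were washed with nonradioactive medium and PBS, harvested with trypsin and replated for the clonogenic assay. For the 24 h group, cells were washed, given fresh nonradioactive medium and incubated a further 23 h before plating. Colonies were counted.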

SK-N-SH [15] = assay: Anticlonogenic activity against human SK-N-SH cells assessed as number of colonies at 39.3+/- 0.3 kBq/mL after 24 hr by crystal violet staining based assay; format: functional; summary of the method: as §3
[16] = Drug level in adrenal gland of NCR nu/nu mouse xenografted with human BE(2)-C cells at 0.44 +/- 0.1 MBq administered intratumorally after 24 hrs by gamma counting method; format: ADME, tissue-based; details: in vivo, other
Summary of the method: (§4)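 Athymic Ncr nu/nu female and male mice bearing subcutaneous BE(2)-C xenografts received intratumor injections of the 125I agent. Tissues, tumor and blood were collected at 24 h and counted for radioactivity, expressed as %ID/g. Tumor-to-blood ratios were derived.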

[17] = Drug level in tumor of NCR nu/nu mouse xenografted with human BE(2)-C cells at 0.44 +/- 0.1 MBq administered intratumorally after 24 hrs by gamma counting method; format: ADME, tissue-based, Neoplasm; details: in vivo, other; summary of the method: as §4
[18] = Drug level in tumor of NCR nu/nu mouse xenografted with human BE(2)-C cells at 0.83 +/- 0.09 MBq administered intratumorally after 24 hrs by gamma counting analysis; format: ADME, tissue-based, Neoplasm; details: in vivo, other; summary of the method: as §4
[19] = Drug uptake in cytoplasm of human SK-N-SH cells at 39.3 +/- 0.3 kBq/mL after 24 hrs by gamma counting method relative to control; format: ADME, subcellular
Summary of the method: (§5)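 SK-N-SH cells were exposed 1 h to 125I compound (≈39–40 kBq/mL), then washed with nonradioactive medium and PBS. Cells were processed immediately (1 h) or re-incubated in fresh medium for 23 h (24 h). Cytoplasmic, nuclear and DNA fractions were gamma-counted.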

[20] = Drug uptake in cytoplasm of human SK-N-SH cells at 39.3 +/- 0.3 kBq/mL after 1 hr and followed by compound washout with non-radioactive medium/PBS and measured immediately by gamma counting method relative to control; format: ADME, subcellular; summary of the method: as §5
[21] = target: T1, Sodium-dependent noradrenaline transporter (Homo sapiens, UniProt P23975); assay: Substrate activity at NET in human SK-N-SH cells assessed as drug uptake per cell at 37 kBq/ml incubated for 1 hr in presence of nonradioactive MIBG at 37 degC by filtration based gamma counting method; format: ADME
T1 sequence (P23975 whole entry): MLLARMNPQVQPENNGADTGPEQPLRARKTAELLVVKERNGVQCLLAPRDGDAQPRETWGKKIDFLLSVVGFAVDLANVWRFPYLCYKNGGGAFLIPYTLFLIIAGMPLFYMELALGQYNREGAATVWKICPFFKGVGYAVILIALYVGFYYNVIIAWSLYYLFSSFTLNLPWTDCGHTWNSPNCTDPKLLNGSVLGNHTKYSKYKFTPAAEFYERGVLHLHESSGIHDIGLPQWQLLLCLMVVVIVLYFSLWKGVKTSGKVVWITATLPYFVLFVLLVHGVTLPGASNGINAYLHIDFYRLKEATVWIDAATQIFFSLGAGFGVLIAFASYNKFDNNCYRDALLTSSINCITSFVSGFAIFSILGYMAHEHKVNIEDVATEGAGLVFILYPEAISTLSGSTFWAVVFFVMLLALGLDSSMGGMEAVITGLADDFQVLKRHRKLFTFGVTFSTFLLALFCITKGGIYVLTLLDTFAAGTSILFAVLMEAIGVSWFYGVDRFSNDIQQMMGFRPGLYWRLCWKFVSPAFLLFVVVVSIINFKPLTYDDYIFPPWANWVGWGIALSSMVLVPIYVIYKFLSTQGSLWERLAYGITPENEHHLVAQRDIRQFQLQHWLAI

[22] = target: T1, Sodium-dependent noradrenaline transporter; assay: Substrate activity at NET in human SK-N-SH cells assessed as drug uptake per cell at 37 kBq/ml incubated for 1 hr in presence of nonradioactive MIBG at 4 degC by filtration based gamma counting method; format: ADME
[23] = Drug uptake in human SK-N-SH cells assessed as level of 125I-incorporation into DNA after 1 hr and followed by compound washout with non-radioactive medium/PBS and measured immediately by gamma counting method relative to control; format: ADME, cell-based
Summary of the method: (§6)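 SK-N-SH cells exposed to the 125I-labelled guanidine for 1 h, then washed with nonradioactive medium and PBS. Cells were either processed at once (1 h) or given fresh nonradioactive medium and returned to the incubator for 23 h (24 h). Subcellular fractions (cytoplasm, DNA) were counted by γ-counter. Values are mean and SD, n ≥ 3.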

[24] = Drug uptake in human SK-N-SH cells assessed as level of 125I-incorporation into DNA incubated 1 hr followed by compound washout with non-radioactive medium/PBS and measured after 23 hrs by gamma counting method relative to control; format: ADME, cell-based; summary of the method: as §6

Row | Structure (SMILES) | pKa [1] | logP [2] | Drug uptake [3] | half-life [4] [min] | Stability [8] | also measured
1 | N=C(N)NCc1cccc(I)c1 [IOBENGUANE] | 11.8 | 1.63 | – | – | – | –
2 | N=C(N)NCCCCCC(=O)OC[C@H]1O[C@@H](n2cc([125I])c(=O)[nH]c2=O)C[C@@H]1O | 12.2 | -0.2 | Dose-dependent effect and Tde | 53.4 | Unstable | remaining at 1 h [5]: 47%; remaining at 5 min [6]: 77%; Drug recovery [7]: > 99%; remaining at 24 h [9]: 30%
3 | N=C(N)NC[C@H]1O[C@@H](n2cc([125I])c(=O)[nH]c2=O)C[C@@H]1O | 11.5 | -1.3 | – | – | – | Stability [10]: Unstable; Drug uptake [11]: 0.00054 mBq; Drug uptake [12]: 0.00001 mBq
4 | N=C(N)NCc1cccc([125I])c1 | – | – | – | – | – | Ratio [13]: 19; Activity (SK-N-SH [14]): 229; Activity (SK-N-SH [15]): 250; Drug uptake [16]: 4.64 % ID/g; Drug uptake [17]: 1.85 % ID/g; Drug uptake [18]: 1.85 % ID/g; Drug recovery [7]: 0%; Drug uptake [19]: 74%; Drug uptake [20]: 87%
5 | N=C(N)NCc1ccc(C(=O)OC[C@H]2O[C@@H](n3cc([125I])c(=O)[nH]c3=O)C[C@@H]2O)cc1 | 11.9 | 0.26 | Dose-dependent effect and Tde | 45.6 | Unstable | –
6 | CC(C)(C)c1cc(C(C)(C)C)c2c(c1F)COP(=O)(OC[C@H]1O[C@@H](n3cc([125I])c(=O)[nH]c3=O)C[C@@H]1OC(=O)CCCCCNC(=N)N)O2 (some centres undefined) | 12.1 | 4.58 | Dose-dependent effect and Tde | 900 | Unstable | Drug uptake [21]: 1.85 mBq; Drug uptake [22]: 0.05 mBq; Drug uptake [23]: 14%; Drug uptake [24]: 42%
7 | N=C(N)NCCC(=O)OC[C@H]1O[C@@H](n2cc([125I])c(=O)[nH]c2=O)C[C@@H]1O | 11.9 | -1.48 | Dose-dependent effect and Tde | 23.4 | Unstable | –
